In ChEMBL document CHEMBL1268966, “Tetrasubstituted naphthalene diimide ligands with selectivity for telomeric G-quadruplexes and cancer cells” (Bioorg Med Chem Lett, 2010):
Activity calls are given as the source filed them. The calls are words filed in the database; no cut-off is given here.

Experiments:
Nucleic Acid [1] = assay: Stabilization of human F21T G4-telomeric quadruplex assessed in presence of 300 fold excess duplex DNA by FRET assay; format: nucleic-acid assay
Method in brief: (§1)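 FRET melting temperature assay reporting the shift in quadruplex melting temperature. Competition runs added excess duplex DNA at different ratios, expressed as G-quartet concentration versus duplex nucleotide phosphate concentration.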

Nucleic Acid [2] = assay: Stabilization of Wt26 G-telomeric quadruplex DNA assessed as inhibition of human TOPO 3-alpha binding to DNA by EMSA assay; format: nucleic-acid assay
Method in brief: (§2)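 In vitro EMSA measuring displacement of hPOT1 or Topo IIIα binding to the telomeric sequence WT26. For Topo IIIα, a duplex DNA substrate was tested in parallel.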

Nucleic Acid [3] = assay: Stabilization of duplex DNA assessed as inhibition of human TOPO 3-alpha binding to duplex DNA by EMSA assay; format: nucleic-acid assay; method in brief: as §2
Nucleic Acid [4] = assay: Stabilization of human G4-telomeric quadruplex 23-mer DNA assessed as topology at 1:1 to 1:15 DNA to compound ratio at pH 7.4 after 6 hrs by circular dichroism spectroscopy in presence of 100 mM K+ ions; format: nucleic-acid assay
Method in brief: (§3)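 Circular dichroism spectra of the human telomeric 23-mer DNA at pH 7.4 with various DNA:ligand ratios.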

MCF7 [5] = assay: Cytotoxicity against human MCF7 cells after 96 hrs by SRB assay; details: MCF7, 96 h
MIA PaCa-2 = assay: Cytotoxicity against human MIAPaCa2 cells after 96 hrs by SRB assay; details: MIA PaCa-2, 96 h
[6] = Cytotoxicity against human WI138 cells after 96 hrs by SRB assay
BXPC-3 = assay: Cytotoxicity against human BxPC3 cells after 96 hrs by SRB assay; details: BXPC-3, 96 h
Nucleic Acid [7] = assay: Stabilization of human G4-telomeric quadruplex 23-mer DNA assessed as topology at 1:1 to 1:15 DNA to compound ratio at pH 7.4 after 6 hrs by circular dichroism spectroscopy in presence of 100 mM Na+ ions; format: nucleic-acid assay; method in brief: as §3
Nucleic Acid [8] = assay: Stabilization of human duplex DNA T-loop assessed as melting temperature by FRET assay; format: nucleic-acid assay
Nucleic Acid [9] = assay: Stabilization of human c-kit2 G4 DNA sequence assessed as melting temperature by FRET assay; format: nucleic-acid assay
Nucleic Acid [10] = assay: Stabilization of human F21T G4-telomeric quadruplex assessed as melting temperature by FRET assay; format: nucleic-acid assay; method in brief: as §1
Nucleic Acid [11] = assay: Stabilization of Wt26 G-telomeric quadruplex DNA assessed as inhibition of human POT1 binding to DNA by EMSA assay; format: nucleic-acid assay; method in brief: as §2
HPAC = assay: Cytotoxicity against human HPAC cells after 96 hrs by SRB assay
Nucleic Acid [12] = assay: Stabilization of human c-kit1 G4 DNA sequence assessed as melting temperature by FRET assay; format: nucleic-acid assay
PANC-1 = assay: Cytotoxicity against human PANC1 cells after 96 hrs by SRB assay; details: PANC-1, 96 h
Nucleic Acid [13] = assay: Stabilization of human F21T G4-telomeric quadruplex by FRET assay in presence of duplex to quadruplex DNA ratio of 10:1; format: nucleic-acid assay; method in brief: as §1
A549 = assay: Cytotoxicity against human A549 cells after 96 hrs by SRB assay; details: A549, 96 h
MCF7 [14] = assay: Inhibition of human telomerase activity in human MCF7 cells at 50 nM after 1 week by modified TRAP assay; format: cell-based
Method in brief: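 MCF7 cells were exposed to 50 nM ligand for 1 week, then a further week. Telomerase activity was measured by a modified TRAP–LIG assay with denaturing gel separation. Each PCR product ladder's total intensity was scanned and integrated, then normalized to a positive control with untreated telomerase protein only.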

Row | SMILES | Activity (Nucleic Acid [1]) [%] | inhibition (Nucleic Acid [2]) | inhibition (Nucleic Acid [3]) | Activity (Nucleic Acid [4]) | IC50 (MCF7 [5]) [nM] | IC50 (MIA PaCa-2) [nM] | IC50 [6] [nM] | IC50 (BXPC-3) [nM] | Activity (Nucleic Acid [7]) | deltaTm (Nucleic Acid [8]) [K] | deltaTm (Nucleic Acid [9]) [K] | deltaTm (Nucleic Acid [10]) [K] | inhibition (Nucleic Acid [11]) | IC50 (HPAC) [nM] | deltaTm (Nucleic Acid [12]) [K] | IC50 (PANC-1) [nM] | Activity (Nucleic Acid [13]) | IC50 (A549) [nM] | inhibition (MCF7 [14]) [%]
1 | CN1CCN(CCCCCNc2cc3c4c(c(NCCCCCN5CCN(C)CC5)cc5c4c2C(=O)N(CCCCCN2CCN(C)CC2)C5=O)C(=O)N(CCCCCN2CCN(C)CC2)C3=O)CC1 | 50 | Active | inactive | Active | 196 | 121 | 8430 | 759 | Active | 0.2 | 7.7 | 23.8 | Active | 205 | 1.5 | 193 | Active | 258 | –
2 | CN1CCN(CCCCNc2cc3c4c(c(NCCCCN5CCN(C)CC5)cc5c4c2C(=O)N(CCCCN2CCN(C)CC2)C5=O)C(=O)N(CCCCN2CCN(C)CC2)C3=O)CC1 | 50 | – | – | Active | 100 | 73 | 5500 | 1020 | Active | 0.1 | 16.7 | 24.7 | – | 117 | 4.9 | 106 | Active | 69 | –
3 | CN1CCN(CCCNc2cc3c4c(c(NCCCN5CCN(C)CC5)cc5c4c2C(=O)N(CCCN2CCN(C)CC2)C5=O)C(=O)N(CCCN2CCN(C)CC2)C3=O)CC1 | 50 | Active | inactive | Active | 167 | 111 | 9040 | 1520 | Active | 1.3 | 15.2 | 28.3 | Active | 186 | 1.8 | 148 | Active | 108 | 50
